Entries after “also recorded” stand apart in the source; their conditions may differ.
Experiments:
[1] = target: human TRPM3 isoforms (Homo sapiens, UniProt Q9HCF6); assay type: cell-based; details: concentration-dependent
[2] = test system: TRPM8; experiment: Ca2+ measurement in HEK293 cells transfected with TRPM8; assay type: cell-based, human; details: 100 μmol/L Dic; Men 100 μmol/L
[3] = test system: human COX-1 / COX-2; details: times potent for COX-1; ref Jett et al. 1999; cited from earlier work
[4] = test system: wild-type control HEK293 cells; experiment: Whole-cell patch clamp in wild-type control HEK293 cells; assay type: cell-based, human; details: 10 and 30 μmol/L Dic; cells without TRPM3s
Method in brief: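 Untransfected HEK293 cells, whole-cell mode, 2.5–5 MΩ electrodes, 25 ± 1°C. Pipette (mmol/L): Cs-aspartate 110, CsCl 30, MgCl2 1, HEPES 10, EGTA 1, Na2ATP 2, pH 7.2. HEPES-buffered bath at pH 7.4 with 2.2 CaCl2. Ramps from −110 to +90 mV (400 msec) every 10 sec from −10 mV holding. Junction potential corrected, leak uncorrected. Test compound at 10 and 30 μmol/L.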

[5] = target: TRPV4 (Homo sapiens, UniProt Q9HBA0); experiment: Ca2+ measurement in HEK293 cells transfected with TRPV4; assay type: cell-based
[6] = test system: guinea pig ileum; details: ref Fujimoto et al. 2006; cited from earlier work
[7] = test system: human TRPM3-S; experiment: Whole-cell patch clamp, constitutive spontaneous currents in HEK-TRPM3-S cells; assay type: cell-based; details: 10 and 30 μmol/L Dic; absence of PregS
[8] = test system: mouse; details: ref Tajino et al. 2007; cited from earlier work
[9] = test system: TRPC5; details: read-out: IC50 for TRPC5; ref Jiang et al. 2012; cited from earlier work
[10] = test system: human TRPM3s (TRPM3_1325, TRPM3-3, TRPM3-9); experiment: Whole-cell patch clamp in HEK-TRPM3s cells; assay type: cell-based
[11] = target: human TRPM3-3 (Homo sapiens, UniProt Q9HCF6); assay type: cell-based; details: 100 μmol/L Dic applied during sustained response; Nif 30 μmol/L
[12] = target: TRPM2 (Homo sapiens, UniProt O94759); experiment: Ca2+ measurement in HEK293 cells transfected with TRPM2; assay type: cell-based
[13] = test system: TRPC6-like channel; details: 500 μmol/L; without affecting channel conductance; ref Ilatovskaya et al. 2011; cited from earlier work
[14] = test system: mouse TRPM3α2 (mTRPM3α2); details: read-out: IC50 against mTRPM3α2; ref Klose et al. 2011; cited from earlier work
[15] = target: endogenous TRPM3 in nIMR-32 cells (Homo sapiens, UniProt Q9HCF6); experiment: Ca2+ measurement in differentiated neuronal IMR-32; assay type: cell-based; details: 30 μmol/L; some nIMR-32 cells, not non-neuronal IMR-32 cells
Sequence of endogenous TRPM3 in nIMR-32 cells (Q9HCF6 whole entry): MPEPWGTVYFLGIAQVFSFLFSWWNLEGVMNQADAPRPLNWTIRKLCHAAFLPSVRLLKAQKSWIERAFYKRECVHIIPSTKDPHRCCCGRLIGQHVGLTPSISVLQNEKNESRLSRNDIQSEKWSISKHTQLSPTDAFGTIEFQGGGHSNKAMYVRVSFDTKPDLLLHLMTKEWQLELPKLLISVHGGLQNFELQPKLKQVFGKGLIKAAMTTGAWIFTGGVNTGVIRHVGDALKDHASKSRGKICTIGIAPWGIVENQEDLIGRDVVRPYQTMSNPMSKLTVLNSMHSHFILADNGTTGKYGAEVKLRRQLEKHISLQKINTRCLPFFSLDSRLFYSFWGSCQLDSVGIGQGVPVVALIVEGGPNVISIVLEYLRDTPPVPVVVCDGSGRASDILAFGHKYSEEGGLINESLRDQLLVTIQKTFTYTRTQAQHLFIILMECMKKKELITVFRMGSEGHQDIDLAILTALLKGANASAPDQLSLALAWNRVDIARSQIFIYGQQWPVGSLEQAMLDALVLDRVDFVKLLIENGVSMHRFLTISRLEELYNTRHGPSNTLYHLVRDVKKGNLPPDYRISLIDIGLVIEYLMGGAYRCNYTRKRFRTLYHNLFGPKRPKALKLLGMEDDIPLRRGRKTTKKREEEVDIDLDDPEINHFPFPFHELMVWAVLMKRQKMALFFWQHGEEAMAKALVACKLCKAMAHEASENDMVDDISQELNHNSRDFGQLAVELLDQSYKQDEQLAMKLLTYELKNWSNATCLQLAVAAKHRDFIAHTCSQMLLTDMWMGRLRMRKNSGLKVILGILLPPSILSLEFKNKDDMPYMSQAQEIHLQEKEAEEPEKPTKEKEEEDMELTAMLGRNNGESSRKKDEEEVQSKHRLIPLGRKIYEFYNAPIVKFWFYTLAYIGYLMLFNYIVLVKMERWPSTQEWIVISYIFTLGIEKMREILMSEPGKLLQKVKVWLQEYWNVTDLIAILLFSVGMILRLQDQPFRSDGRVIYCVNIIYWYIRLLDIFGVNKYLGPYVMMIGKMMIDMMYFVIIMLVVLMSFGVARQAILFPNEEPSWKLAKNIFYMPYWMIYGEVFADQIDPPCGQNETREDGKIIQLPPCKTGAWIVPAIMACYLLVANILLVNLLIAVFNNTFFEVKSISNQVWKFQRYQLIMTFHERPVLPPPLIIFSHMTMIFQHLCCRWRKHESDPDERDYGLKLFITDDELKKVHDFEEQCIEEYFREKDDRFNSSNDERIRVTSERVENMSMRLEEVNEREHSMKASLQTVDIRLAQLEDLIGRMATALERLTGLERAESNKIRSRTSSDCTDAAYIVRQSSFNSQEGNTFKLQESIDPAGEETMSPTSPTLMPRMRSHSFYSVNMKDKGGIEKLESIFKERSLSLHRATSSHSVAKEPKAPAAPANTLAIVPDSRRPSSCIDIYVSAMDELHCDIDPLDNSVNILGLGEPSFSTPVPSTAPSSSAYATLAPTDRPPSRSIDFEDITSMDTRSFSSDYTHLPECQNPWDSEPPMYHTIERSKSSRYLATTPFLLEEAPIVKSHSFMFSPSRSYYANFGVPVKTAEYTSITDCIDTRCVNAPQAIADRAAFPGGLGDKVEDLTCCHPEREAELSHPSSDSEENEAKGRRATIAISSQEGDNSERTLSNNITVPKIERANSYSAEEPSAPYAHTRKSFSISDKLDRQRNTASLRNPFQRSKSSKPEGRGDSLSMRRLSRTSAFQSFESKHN

Sequence of human TRPM3 isoforms (Q9HCF6 whole entry, canonical isoform): as the sequence (Q9HCF6 whole entry) above
Sequence of TRPM2 (O94759 whole entry): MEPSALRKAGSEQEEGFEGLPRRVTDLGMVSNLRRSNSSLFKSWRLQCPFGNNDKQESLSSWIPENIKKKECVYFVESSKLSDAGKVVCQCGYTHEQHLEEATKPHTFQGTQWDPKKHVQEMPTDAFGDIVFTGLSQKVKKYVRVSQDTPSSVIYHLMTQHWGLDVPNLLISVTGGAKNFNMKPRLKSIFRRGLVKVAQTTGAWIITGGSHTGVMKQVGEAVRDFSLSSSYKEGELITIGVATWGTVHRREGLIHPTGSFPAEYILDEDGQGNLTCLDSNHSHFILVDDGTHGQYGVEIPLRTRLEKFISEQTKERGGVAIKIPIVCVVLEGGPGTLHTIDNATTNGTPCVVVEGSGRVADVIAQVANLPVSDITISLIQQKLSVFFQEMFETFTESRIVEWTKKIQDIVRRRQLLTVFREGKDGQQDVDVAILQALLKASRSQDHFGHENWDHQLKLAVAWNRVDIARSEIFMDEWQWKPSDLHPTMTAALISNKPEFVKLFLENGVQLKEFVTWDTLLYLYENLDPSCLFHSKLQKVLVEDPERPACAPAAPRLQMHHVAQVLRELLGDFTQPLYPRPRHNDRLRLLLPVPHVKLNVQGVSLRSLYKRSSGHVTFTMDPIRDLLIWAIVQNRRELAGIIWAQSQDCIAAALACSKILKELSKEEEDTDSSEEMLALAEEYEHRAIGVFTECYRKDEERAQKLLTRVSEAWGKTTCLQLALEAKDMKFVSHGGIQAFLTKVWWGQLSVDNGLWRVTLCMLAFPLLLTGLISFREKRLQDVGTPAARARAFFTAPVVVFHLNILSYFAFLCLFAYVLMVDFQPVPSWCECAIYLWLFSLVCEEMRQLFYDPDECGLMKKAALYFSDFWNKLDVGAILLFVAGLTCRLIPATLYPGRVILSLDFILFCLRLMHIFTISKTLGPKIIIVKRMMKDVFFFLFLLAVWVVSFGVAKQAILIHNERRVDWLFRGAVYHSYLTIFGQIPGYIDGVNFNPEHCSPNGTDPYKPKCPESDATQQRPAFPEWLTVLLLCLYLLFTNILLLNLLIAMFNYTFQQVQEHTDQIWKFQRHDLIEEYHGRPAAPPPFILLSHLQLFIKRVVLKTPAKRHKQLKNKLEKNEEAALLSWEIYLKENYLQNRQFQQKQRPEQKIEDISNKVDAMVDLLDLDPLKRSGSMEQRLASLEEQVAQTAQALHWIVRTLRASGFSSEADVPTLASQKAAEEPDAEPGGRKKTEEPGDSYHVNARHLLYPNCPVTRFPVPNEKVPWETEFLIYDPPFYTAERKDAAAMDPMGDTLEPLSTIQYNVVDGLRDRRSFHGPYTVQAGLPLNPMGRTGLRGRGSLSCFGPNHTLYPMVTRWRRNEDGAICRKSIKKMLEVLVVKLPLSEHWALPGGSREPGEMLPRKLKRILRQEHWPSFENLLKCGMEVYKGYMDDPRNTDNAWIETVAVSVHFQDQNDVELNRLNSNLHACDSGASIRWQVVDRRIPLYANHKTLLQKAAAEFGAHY
Sequence of TRPV4 (Q9HBA0 whole entry): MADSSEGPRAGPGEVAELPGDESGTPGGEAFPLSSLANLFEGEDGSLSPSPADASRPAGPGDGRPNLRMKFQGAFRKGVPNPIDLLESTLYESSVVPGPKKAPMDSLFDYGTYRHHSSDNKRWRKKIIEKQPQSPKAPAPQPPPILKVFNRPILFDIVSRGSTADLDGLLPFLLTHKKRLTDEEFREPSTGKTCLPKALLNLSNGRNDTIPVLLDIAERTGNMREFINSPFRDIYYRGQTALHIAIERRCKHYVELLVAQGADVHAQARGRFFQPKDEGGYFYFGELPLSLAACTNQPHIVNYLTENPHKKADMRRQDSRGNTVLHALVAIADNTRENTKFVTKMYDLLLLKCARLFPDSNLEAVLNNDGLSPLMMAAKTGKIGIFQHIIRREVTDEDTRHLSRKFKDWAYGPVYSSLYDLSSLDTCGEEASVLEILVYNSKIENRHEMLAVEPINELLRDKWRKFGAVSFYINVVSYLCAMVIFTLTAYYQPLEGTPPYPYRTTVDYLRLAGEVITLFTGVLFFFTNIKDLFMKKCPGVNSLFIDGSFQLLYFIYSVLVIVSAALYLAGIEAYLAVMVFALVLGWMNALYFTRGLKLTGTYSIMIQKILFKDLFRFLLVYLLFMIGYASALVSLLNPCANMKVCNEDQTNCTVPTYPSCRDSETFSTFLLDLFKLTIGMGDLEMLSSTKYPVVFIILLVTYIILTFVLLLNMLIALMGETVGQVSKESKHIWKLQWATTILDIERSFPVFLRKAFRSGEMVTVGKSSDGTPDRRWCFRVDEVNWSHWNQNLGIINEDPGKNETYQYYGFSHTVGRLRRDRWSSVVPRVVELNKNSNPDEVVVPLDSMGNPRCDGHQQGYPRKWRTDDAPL

With `COC(=O)C1=C(C)NC(C)=C(C(=O)OC)C1c1ccccc1[N+](=O)[O-]` [Nif, nifedipine] as the molecule, how does the “agonist effect on intracellular Ca2+ concentration” value [1] read?
The value was “induced Ca^2+ response”.

Which “effect on Men-induced Ca2+ response” value [2] does the source give for `O=C(O)Cc1ccccc1Nc1c(Cl)cccc1Cl` [Dic, diclofenac] here?
Its value is “failed to inhibit; also recorded: resistant”.

And the “preference to inhibit COX-1 than COX-2” value [3]?
Its value is 1.6 times.

And the “effect on small basal currents evoked by ramp voltage commands” value [4]?
The value was “did not affect”.

And the IC50 [5]?
The IC50 was over 100 µM.

And the “effect on GSK-induced Ca2+ response” value ([5]; 100 μmol/L Dic, GSK 3 nmol/L)?
The value was “failed to inhibit”.

What about the “effect on capsaicin-induced ileum relaxation” value [6] of the same molecule?
The value was “no effects”.

What about the “effect on constitutive spontaneously active TRPM3-S currents” value [7] of the same molecule?
Its value is “substantially inhibited; also recorded: significantly inhibited”.

What about the “effect on Men-evoked hyperthermia” value [8] of the same molecule?
The value was “no effects”.

What about the IC50 [9] of the same molecule?
The IC50 was 170 µM.

What about the “reversibility of current inhibition after withdrawal” value ([10]; 10 and 30 μmol/L Dic, 30 μmol/L PregS) of the same molecule?
Its value is “immediately reversed”.

And the “effect on PregS-evoked inward and outward currents” value ([10]; 10 and 30 μmol/L Dic, 30 μmol/L PregS, whole-cell)?
Its value is “inhibited”.

What about the “voltage dependence of inhibition” value ([10]; comparison between -80 mV and +80 mV) of the same molecule?
The value was “voltage‐independent”.

What about the “Nif-evoked sustained Ca2+ response versus PregS response” value [11] of the same molecule?
Its value is “clearly resistant”.

What about the IC50 [12] of the same molecule?
The IC50 was over 100 µM.

And the “effect on H2O2-induced Ca2+ response” value ([12]; 100 μmol/L Dic, H2O2 1 mmol/L)?
Its value is “failed to inhibit”.

And the “effect on Nif-induced TRPM3-dependent Ca2+ responses” value ([1]; 30 μmol/L Nif)?
Its value is “significantly inhibited”.

What about the “effect on TRPC6-like channel activity” value [13] of the same molecule?
Its value is “decreased”.

Which “preference to inhibit COX-1 than COX-2” value [3] does the source give for `COc1ccc2c(c1)c(CC(=O)O)c(C)n2C(=O)c1ccc(Cl)cc1` [Ind, indomethacin] here?
The value was 25 times.

With `Cc1cccc(Nc2ccccc2C(=O)O)c1C` [mefenamic acid] as the molecule, how does the IC50 [14] read?
The IC50 was 6.6 µM.

What does the source list for pregnenolone sulfate [PregS]?
agonist Ca2+ response in nIMR-32 cells [15]: evoked a Ca^2+ response; agonist effect on intracellular Ca2+ concentration [1]: induced elevation
